Assay results taken from article PMC4577306 (Biochimica et biophysica acta, 2015).
No end group written: not given here.

Experiments:
human RIIα = human RIIα (Homo sapiens, UniProt P13861); test: SPR kinetics of RIIα on immobilized neurochondrin peptides; assay type: binding; conditions: for kon: read-out: ka (apparent association rate constant)
In short: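 Human RIIα purified by cAMP affinity chromatography. Test peptides dissolved in DMSO, amine-coupled to CM5 chips after 10 min NHS/EDC activation to about 1 RU, then blocked with 1 M ethanolamine-HCl pH 8.5, at 5 μL/min and 25 °C. Activated/deactivated reference flow cell. Running buffer 100 mM Tris, 150 mM NaCl, 0.005% Tween 20, pH 7.4, 25 °C. Surfaces regenerated with SDS, 4 M guanidinium-HCl and 1 M NaCl buffer.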

[1] = biological target: neurochondrin peptide I (human); test: SPR
[2] = biological target: neurochondrin peptide II (human); test: SPR

Sequence of human RIIα (P13861 whole entry): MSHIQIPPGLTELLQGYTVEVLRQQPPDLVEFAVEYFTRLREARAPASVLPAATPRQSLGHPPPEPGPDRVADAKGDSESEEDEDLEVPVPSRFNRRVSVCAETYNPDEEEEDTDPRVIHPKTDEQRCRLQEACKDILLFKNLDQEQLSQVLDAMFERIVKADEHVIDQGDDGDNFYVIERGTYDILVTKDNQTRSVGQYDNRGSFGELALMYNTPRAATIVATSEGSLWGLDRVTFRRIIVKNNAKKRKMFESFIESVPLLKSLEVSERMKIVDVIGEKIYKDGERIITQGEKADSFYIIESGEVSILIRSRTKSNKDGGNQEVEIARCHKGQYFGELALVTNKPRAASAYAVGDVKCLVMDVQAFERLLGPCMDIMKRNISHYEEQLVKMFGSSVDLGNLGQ

Kd (human RIIα) [nM]	kon (human RIIα) [M⁻¹ s⁻¹]	Kd [1] [nM]	Kd [2] [nM]	Substance
9.6 ± 4.8	110000 ± 5e+09			KLSSWQRNPALKLAARLAHA-NH2 [peptide II]
		9.3	9.6	human RIIα subunit of cAMP-dependent protein kinase (PKA) (from UniProt P13861 1-404) (natural protein)
9.3 ± 3.1	120000 ± 1e+09			YAGDIDAKTRRRIFDAVGFTF-NH2 [peptide I]
